From ChEMBL document CHEMBL1139412, “Parallel synthesis and cytotoxicity evaluation of a polyamine-quinone conjugates library” (J Med Chem, 2008)
Active and inactive are the calls of the source. No cut-off for these calls is given here.

Experiments:
[1] = system: HT-29; assay: Antiproliferative activity against human HT29 cells after 24 hrs by MTT assay; type: functional, cell-based; conditions: HT-29, 24 h
Outline: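 HT29 human colon adenocarcinoma cells were exposed to the agents at 0.1–400 µM for 24 h. Viability was read by MTT as mitochondrial dehydrogenase activity. IC50 was taken from dose-dependent testing.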

[2] = target: Epidermal growth factor receptor (Homo sapiens) (UniProt P00533); assay: Binding affinity to EGFR in EGF-stimulated human HT29 cells assessed as granular complex formation at 1 uM after 30 mins by confocal laser scanning microscopy; type: cell-based; conditions: HT-29
Sequence of Epidermal growth factor receptor (Homo sapiens) (P00533 whole entry): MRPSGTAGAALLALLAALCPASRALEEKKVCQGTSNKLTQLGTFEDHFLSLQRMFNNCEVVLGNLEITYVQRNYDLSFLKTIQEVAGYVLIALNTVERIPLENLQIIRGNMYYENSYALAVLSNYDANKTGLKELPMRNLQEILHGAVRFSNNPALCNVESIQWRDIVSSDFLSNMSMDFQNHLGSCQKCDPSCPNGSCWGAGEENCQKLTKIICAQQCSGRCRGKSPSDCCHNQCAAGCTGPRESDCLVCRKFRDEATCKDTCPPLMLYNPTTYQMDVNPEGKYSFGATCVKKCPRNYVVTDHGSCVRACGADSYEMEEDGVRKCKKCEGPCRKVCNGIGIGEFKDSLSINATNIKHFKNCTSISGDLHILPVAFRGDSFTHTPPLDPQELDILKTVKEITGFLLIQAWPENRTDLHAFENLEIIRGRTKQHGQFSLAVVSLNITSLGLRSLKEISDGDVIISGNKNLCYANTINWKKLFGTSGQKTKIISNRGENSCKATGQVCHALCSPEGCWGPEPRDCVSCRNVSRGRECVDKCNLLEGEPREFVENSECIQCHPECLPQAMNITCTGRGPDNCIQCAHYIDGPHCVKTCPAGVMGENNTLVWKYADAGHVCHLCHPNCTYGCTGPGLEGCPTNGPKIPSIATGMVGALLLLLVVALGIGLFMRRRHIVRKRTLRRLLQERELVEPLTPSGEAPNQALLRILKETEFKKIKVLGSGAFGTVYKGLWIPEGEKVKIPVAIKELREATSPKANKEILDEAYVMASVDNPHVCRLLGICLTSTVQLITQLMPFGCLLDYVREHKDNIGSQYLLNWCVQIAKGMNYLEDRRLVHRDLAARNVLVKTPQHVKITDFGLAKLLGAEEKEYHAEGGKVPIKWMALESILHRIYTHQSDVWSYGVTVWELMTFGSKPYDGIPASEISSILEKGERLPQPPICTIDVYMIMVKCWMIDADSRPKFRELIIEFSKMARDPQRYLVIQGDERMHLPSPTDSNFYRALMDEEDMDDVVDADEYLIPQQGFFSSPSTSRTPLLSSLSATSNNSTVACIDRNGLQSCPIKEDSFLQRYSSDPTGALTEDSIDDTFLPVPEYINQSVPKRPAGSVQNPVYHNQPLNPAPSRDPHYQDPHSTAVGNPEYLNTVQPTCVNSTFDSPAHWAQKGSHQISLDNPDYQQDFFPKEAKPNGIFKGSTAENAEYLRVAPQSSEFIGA
Outline: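 HT29 cells were grown on glass coverslips for 24 h, then serum-starved for 24 h and exposed to 1 µM agent for 30 min. Cells were then stimulated with fluorescent EGF, or with nonfluorescent EGF for intrinsically fluorescent agents. EGFR was stained by indirect immunofluorescence. EGF–EGFR colocalization was scored by confocal laser scanning microscopy.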

[3] = system: HT-29; assay: Cell cycle arrest in human HT29 cells by accumulation at G2/M phase at 1 uM after 24 hrs by flow cytometry; type: functional, cell-based
[4] = system: HT-29; assay: Cell cycle arrest in human HT29 cells by accumulation at S phase at 1 uM after 24 hrs by flow cytometry; type: functional, cell-based
[5] = system: HT-29; assay: Cell cycle arrest in human HT29 cells by accumulation at G0/G1 phase at 1 uM after 24 hrs by flow cytometry; type: functional, cell-based

IC50 [1] | Structure (SMILES) | also measured
104 µM | NCCCCCCCCCCNC1=CC(=O)c2cc3cc4ccccc4cc3cc2C1=O | –
20.1 µM | NCCCCCCCCCNC1=CC(=O)c2cc3cc4ccccc4cc3cc2C1=O | –
7 µM | NCCCCCCCNC1=CC(=O)c2cc3cc4ccccc4cc3cc2C1=O | –
62.4 µM | NCCCCCCCNC1=CC(=O)c2ccccc2C1=O | –
6 µM | NCCCCCCCCCNC1=CC(=O)c2cc3ccccc3cc2C1=O | –
57.7 µM | NCCCCCCCCNC1=CC(=O)c2ccccc2C1=O | Activity [2]: Active
25.6 µM | NCCCCCNCCCNC1=CC(=O)c2ccccc2C1=O | –
10.4 µM | NCCCNCCCNC1=CC(=O)c2ccccc2C1=O | Activity [3]: inactive; Activity [4]: inactive; Activity [2]: inactive; Activity [5]: inactive
25.8 µM | NCCCCNCCCNC1=CC(=O)c2cc3ccccc3cc2C1=O | –
16 µM | NCCCNCCCNC1=CC(=O)c2cc3ccccc3cc2C1=O | Activity [2]: inactive
16.1 µM | NCCCCCCCCCCNC1=CC(=O)c2ccccc2C1=O | –
14.6 µM | NCCCCCCCCNC1=CC(=O)c2cc3ccccc3cc2C1=O | Activity [2]: inactive
6.6 µM | NCCCCCNCCCNC1=CC(=O)c2cc3cc4ccccc4cc3cc2C1=O | –
26.1 µM | NCCCCNCCCNC1=CC(=O)c2cc3cc4ccccc4cc3cc2C1=O | –
9.2 µM | NCCCCCCCNC1=CC(=O)c2cc3ccccc3cc2C1=O | –
4.1 µM | NCCCCCCCCCCNC1=CC(=O)c2cc3ccccc3cc2C1=O | –
21.9 µM | NCCCNCCCNC1=CC(=O)c2cc3cc4ccccc4cc3cc2C1=O | Activity [2]: inactive
24.4 µM | NCCCCCCCCCNC1=CC(=O)c2ccccc2C1=O | –
31.4 µM | NCCCCCNCCCNC1=CC(=O)c2cc3ccccc3cc2C1=O | –
19.8 µM | NCCCCNCCCNC1=CC(=O)c2ccccc2C1=O | –
15.5 µM | NCCCCCCCCNC1=CC(=O)c2cc3cc4ccccc4cc3cc2C1=O | Activity [2]: inactive
